High-throughput results (PubChem BioAssay)
Hits are enriched below; roughly 1.4% of the tested compounds scored in any of these assays.
UCH37 inh – human UCH37 deubiquitinating enzyme inhibition | Q9Y5K5 | purified proteasome/UCH37, Ub-AMC cleavage fluorescence | inhibition, % (test concentration not listed) | 330,000 tested, 0.33% active;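 active = mean inhibition over replicate wells above about 20%, limit read from the data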
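assay system = human UCH37 enzyme supplied as purified proteasome complex | amount = proteasome at 0.15 nM in the dispensed enzyme solution | schedule = 30 min compound-proteasome preincubation then 25 min substrate reaction, room temperature | measured by = fluorescence, ex 355 nm, em 460 nm | benchmarks = no-proteasome wells (full inhibition) and compound-free wells (no inhibition)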
Tb MetRS inh – Trypanosoma brucei MetRS inhibition; purified T. brucei MetRS, ATP depletion, Kinase-Glo luminescence; inhibition, % at 11.9 µM; 360,000 tested, 0.4% active;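 active = inhibition above a per-plate cutoff of the control wells' mean inhibition plus 3 SD, cut at about 5.5% in these data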
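technique = Kinase-Glo luminescence, ATP depletion format | system = purified MetRS (methionyl-tRNA synthetase) enzyme from Trypanosoma brucei | timing = 15 min preincubation, 2 h reaction, all 25 °C | evaluation = percent inhibition versus plate control medians | dosing = single dose, 11.9 µM final nominal, 0.9% final DMSO | also added = substrates ATP, L-methionine and bulk Escherichia coli tRNA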
Rin1-Abl PPI inh – human Rin1-Abl interaction inhibition; P00519+Q13671; 360,000 tested, 0.4% active; TR-FRET Rin1/Abl binding, biochemical; inhibition, % at 7.35 µM; AID 588664; in the data active = inhibition above about 5%, passing the limit was not always enough
ATG4B inh – inhibitors of human ATG4B cysteine protease; Q9Y4P1; ATG4B cleavage of LC3-PLA2, NBD-HPC fluorescence, 1 h; inhibition, % at 8.33 µM; 340,000 tested, 0.51% active; in the data active = inhibition above about 40%
Target sequence (Q9Y4P1 whole entry, looked up): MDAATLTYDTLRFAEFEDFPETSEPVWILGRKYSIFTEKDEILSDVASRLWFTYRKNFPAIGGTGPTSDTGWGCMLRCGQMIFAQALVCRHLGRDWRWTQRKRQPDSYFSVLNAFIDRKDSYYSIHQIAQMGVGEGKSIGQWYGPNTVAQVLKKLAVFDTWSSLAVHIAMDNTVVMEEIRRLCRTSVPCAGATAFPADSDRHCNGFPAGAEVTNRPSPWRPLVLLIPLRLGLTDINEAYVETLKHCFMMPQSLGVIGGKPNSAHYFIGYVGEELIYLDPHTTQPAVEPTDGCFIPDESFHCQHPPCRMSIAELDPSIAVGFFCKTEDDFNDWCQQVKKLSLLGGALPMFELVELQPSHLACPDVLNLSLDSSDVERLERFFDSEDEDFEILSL
Rin1-Abl confirm – Rin1-Abl interaction inhibition confirmation. shares compounds with Rin1-Abl PPI inh. inhibition, % at 7.35 µM. TR-FRET Rin1-Abl binding, purified proteins. AID 602124. 1,300 tested, 49% active
GFP quench – GFP fluorescence interference artifact | shares compounds with Rin1-Abl PPI inh | inhibitors/quenchers counterscreen | inhibition, % at 6.75 µM | 1,300 tested, 8.5% active;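 note: ABL1-eGFP fusion protein alone without its partner RIN1-SBP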
GFP quench DR – quenches GFP in dose response, Rin1-Abl counter-screen. IC50, µM. 230 tested, under 10 active. GFP fluorescence interference/quenching counterscreen. shares compounds with Rin1-Abl PPI inh; call rule not given here;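 note: ABL1-eGFP fusion protein alone without its RIN1 binding partner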
TbMetRS confirm – Trypanosoma brucei MetRS inhibition confirmed; shares compounds with Tb MetRS inh; T. brucei MetRS enzyme, luminescence (ATP depletion); inhibition, % at 11.9 µM; 1,400 tested, 93% active; AID 624412; in the data active = inhibition above about 7%
Jurkat tox – Jurkat T cell cytotoxicity for MetRS hits. 1,400 tested, 12% active. shares compounds with Tb MetRS inh. Jurkat cells viability, ATP luminescence. inhibition, % at 8.3 µM. AID 624413; in the data active = inhibition above about 15%
Tb MetRS inh FP – orthogonal test for Trypanosoma brucei MetRS inhibitors | shares compounds with Tb MetRS inh | purified T. brucei MetRS, fluorescence polarization | inhibition, % at 11.9 µM | 1,400 tested, 44% active; in the data active = inhibition above about 17%
A number is an active result; – = inactive; · = no result shown. Cut-off read from the data, not from the text of the source, unless noted: active = inhibition above about 6.5%; inactive = the rest.

SMILES | UCH37 inh | Tb MetRS inh | Rin1-Abl PPI inh | ATG4B inh | Rin1-Abl confirm | GFP quench | others
CCC(C)NC(=O)c1c(N)n(Cc2ccc3c(c2)OCO3)c2nc3ccccc3nc12 (stereo not given) | – | 6.3 | 8.5 | – | – | – | TbMetRS confirm=–;Jurkat tox=–;Tb MetRS inh FP=–
C[C@]12CC[C@H](O)CC1=CCC1C2CC[C@@]2(C)C1CC[C@@H]2OCc1ccccc1 (stereo not given in full) | – | – | – | – | · | ·
CC(=O)Nc1ccccc1OC(=O)N(C)C | – | – | – | – | · | ·
COC1C(OC(=O)c2ccc(C)[nH]2)C(O)C(Oc2ccc3c(O)c(NC(=O)c4ccc(O)c(CC=C(C)C)c4)c(=O)oc3c2Cl)OC1(C)C (stereo not given) | – | – | – | – | · | ·
CCN(CC)C(=O)c1ccc2c(c1)C1C(Cl)C(Sc3ccccc3[N+](=O)[O-])CC1C(C(=O)O)N2 (stereo not given) | – | – | 6.8 | – | – | 17
CCN(CC)C(=O)c1ccc(NC(=O)c2cc(S(=O)(=O)N3CCCCCC3)ccc2OC)cc1 | – | – | 86 | – | 90 | – | GFP quench DR=–
O=c1[nH]c2ccccc2n1C1CCN(C(c2ccccc2)c2nnnn2-c2ccc3c(c2)OCCO3)CC1 (stereo not given) | · | – | – | · | · | ·
CN(C)[C@@H]1C(=O)C(C(N)=O)=C(O)[C@@]2(O)C(=O)C3=C(O)c4c(O)cccc4[C@@](C)(O)C3[C@H](O)C12 (stereo not given in full) | – | – | 19 | – | – | –
CN(C)C1C(=O)C(C(N)=O)=C(O)C2(O)C(=O)C3=C(O)c4c(O)cccc4C(C)(O)C3CC12 (stereo not given) | – | – | – | – | · | ·
CSc1nc(N)c(N=Nc2ccc([As](=O)(O)O)cc2)c(=O)[nH]1 | – | – | – | – | · | ·
NNC(=O)CN1C(=O)CN=C(c2ccccc2)c2cc(Br)ccc21 | · | 22 | – | – | · | · | TbMetRS confirm=–;Jurkat tox=–;Tb MetRS inh FP=–
CCN(CC)C(=O)c1ccc(NC(=O)c2cccc(S(=O)(=O)N3CCN(Cc4ccccc4)CC3)c2)cc1 | – | – | – | – | · | ·
CC[C@H](OC(C)=O)C(C[C@H](C)N(C)C)(c1ccccc1)c1ccccc1 | – | – | 6.8 | – | 8.4 | –
CCC(C)NC(=O)c1c(N)n(CCCOC)c2nc3ccccc3nc12 (stereo not given) | – | 5.7 | 27 | – | – | – | TbMetRS confirm=–;Jurkat tox=–;Tb MetRS inh FP=–
COCCCn1c(N)c(C(=O)Nc2ccccc2)c2nc3ccccc3nc21 | – | – | – | – | · | ·
CCCCn1c(NS(=O)(=O)c2ccccc2)c(C(=O)OCC)c2nc3ccccc3nc21 | – | 13 | – | – | · | · | TbMetRS confirm=–;Jurkat tox=–;Tb MetRS inh FP=–
O=c1c2ccccc2nc(CSc2ncnc3nc[nH]c23)n1-c1ccccc1 | – | – | 7.6 | – | – | –
O=C1CN=C(c2ccccc2)c2cc(Br)ccc2N1Cc1cc(=O)n2ccccc2n1 | – | – | – | – | · | ·
CCC(=O)OC(Cc1ccccc1)(c1ccccc1)[C@H](C)CN(C)C (stereo not given in full) | – | – | – | – | · | ·
